In all, about 330,000 compounds went through this assay and about 1,100 (0.33%) were called active. The sample as a whole holds a higher share of actives than the screen did. A number with no mark means an inactive call.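 Rule for the calls: active = at 10 µM dose, activation of 40% or more, normalized to positive control; inactive = the rest.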
Experiment: PERK-eIF2a-CHOP pathway stimulators – cell-based, CHO-CHOP luciferase reporter, luminescence, uHTS, primary screen (AID 449763);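 note: 100% = tunicamycin at 10 µg/mL and 0% = DMSO alone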
Conditions: UPR activation, at 10 µM, stronger effect = higher value, percent of tunicamycin response over DMSO baseline
Procedure, shortened: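 Assay system: CHO cells with stable CHOP pathway luciferase reporter; Buffer or medium: F12 plus 10% serum; Times: 16-18 h cell attachment, then 6 h compound exposure, 37 °C; Signal: luciferase luminescence; Read-out basis: percent activation relative to tunicamycin control; Control set: tunicamycin high control, DMSO low control.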

SMILES | activation
O=C(NNc1cc(Cl)ccc1Cl)c1cccnc1Cl | 0.393%
CN(C)c1ccc(/C=N/Nc2cc(N3CCOCC3)nc(N3CCOCC3)n2)cc1 | -1.02%
O=C(NCCCCO)C(F)(F)C(F)(F)C(F)(F)C(=O)NCCCCO | 2.68%
CCc1ccccc1NC(=O)[C@@H]1CCC(=O)N1C1OC(=O)c2c1ccc(OC)c2OC (stereo not given in full) | -1.13%
Nc1nc(SCC(=O)NN(c2ccccc2)c2ccccc2)n[nH]1 | -0.687%
C[C@H](CO)N1C[C@H](C)[C@@H](CN(C)C(=O)NC2CCCCC2)Oc2ccc(NC(=O)c3ccncc3)cc2C1=O | 2.08%
Cc1ccc(S(=O)Cc2ccc(C(=O)N3CCN(C4CCCCC4)CC3)o2)cc1 (stereo not given) | -0.502%
CCc1noc(C)c1C(=O)N1CCCSC1=Nc1ccccc1OC | 2.57%
C=CCN1CN(S(=O)(=O)c2ccc(OC)cc2)c2nc3ccccc3nc21 | 0.29%
Cn1cc(CN2CCC(C(O)CCc3ccccc3)CC2)c(-c2ccccc2F)n1 (stereo not given) | -1.46%
CSc1nnc(NC(=O)c2nc(S(=O)(=O)Cc3ccc(C)cc3)ncc2Cl)s1 | 72.6% (active)
Cc1ccc(CNC(=O)COC(=O)C2CCC2)cc1 | 0.475%
CC1CCCC(C)N1C(=O)COC(=O)COc1ccccc1C#N (stereo not given) | -1.4%
CCOC(=O)c1cnc(Nc2nc3ccccc3o2)nc1CSC(=S)N1CCCCC1 | 152% (active)
COc1ccc(C(=O)N2CCC(C(=O)Nc3ccc(C)cc3)CC2)cc1 | -0.572%
Cc1[nH]n(-c2ccccc2)c(=O)c1CCOC(=O)c1ccc(C(F)(F)F)cc1 | -0.83%
Cc1cccc(C(=O)N2CCCC(Nc3ccc(C(C)C)cc3)C2)n1 (stereo not given) | 0.069%
O=C1C=CC(=O)N1c1ccc(N2CCCCC2)cc1 | 44.6% (active)
COc1ccc(N2CC(NS(=O)(=O)c3ccc4ccccc4c3)CC2=O)cc1 (stereo not given) | -0.659%
O=C(NNS(=O)(=O)c1ccccc1)c1cnn(-c2ccc(Cl)cc2)c1C(F)(F)F | 2.88%
CCOc1ccc(NC(=O)c2nc(SCC)ncc2Cl)cc1 | 0.746%
Nc1nc(O)c(CC(=O)O)s1 | -0.635%
Cc1ccc(C(=O)N/C(=C/c2ccc(-c3cccc([N+](=O)[O-])c3)o2)C(=O)NCCCN(C)C)cc1 | -0.289%
CC1CCCCC1NC(=O)CSc1nnc(-c2ccncc2)n1CCCN(C)C (stereo not given) | -1.77%
N#Cc1ccc(Oc2cc(C(F)(F)F)nc(-c3ccccn3)n2)cc1 | -0.253%

SMILES | activation
O=C(/C=C/c1ccc([N+](=O)[O-])o1)NNC(=O)c1ccc(F)cc1 | 129% (active)
c1ccc2c(NCC3CCCO3)nc(-c3ccncc3)nc2c1 (stereo not given) | -0.369%
COc1ccc(-c2cc(C(F)(F)F)nc(S(C)(=O)=O)n2)cc1OC | 106% (active)
CC(=O)/C(=N\Nc1ccc(Cl)cc1Cl)Sc1cccc2cccnc12 | 184% (active)
O=C1C(=O)N(CC2COc3ccccc3O2)c2ccccc21 (stereo not given) | 2.24%
CCOc1ccccc1CN1CCN(C2CCC2)CC1CCO (stereo not given) | 1.34%
CS(=O)(=O)c1ccc(C(=O)OCC(=O)NNC(=O)COc2ccc(Cl)cc2)cc1 | -0.907%
CC(C)[C@H](NC(=O)N1c2ccccc2NC(=O)[C@@H]1C(C)C)C(=O)N[C@H](C(=O)O)c1ccccc1 | -2.11%
O=C1CC(c2cccc(Cl)c2)CC(O)=C1C=Nc1ccccc1 (stereo not given) | 50% (active)
O=S(=O)(c1ccccc1)N(Cc1cccc(F)c1)c1ccccc1 | -1.78%
O=C(/C=C/Sc1ncn[nH]1)c1ccc(Cl)cc1 | -3.23%
CC(C(=O)O)n1cnc2sc3c(c2c1=O)CCCC3 (stereo not given) | -0.91%
Fc1ccc2nc(-c3ccccc3)nc(SCc3nnc(-c4ccccc4)o3)c2c1 | 0.865%
Cc1onc(C(=O)NCc2ccc(F)cc2)c1[N+](=O)[O-] | -0.611%
COCCN(Cc1cc2cc3c(cc2nc1Cl)OCO3)C(=O)c1cccc(C)c1 | 2.77%
O=C(NCc1ccc(Cl)cc1)c1cc(=O)nc2sc(-c3ccccc3)nn12 | -2.04%
CCOC(=O)/C=c1\s/c(=C\c2ccc(C#N)cc2)c(=O)n1CC(=O)Nc1cccc(C)c1C | 75.5% (active)
CC(C)CNc1ncnc2c1cnn2Cc1ccc(Cl)cc1 | 2.5%
Brc1ccc2c(c1)[C@H]1OCC[C@H]1[C@@H](c1cccs1)N2 | -1.2%
O=C(CCl)Nc1cccc(CP(=O)(c2ccccc2)c2ccccc2)c1 | 60.2% (active)
COCCSc1nnc(NC(=O)CCS(=O)(=O)Cc2ccccc2)s1 | -0.572%
COc1cccc2sc(Nc3nc(C)c(C(C)=O)s3)nc12 | 309% (active)
Cc1c(NC(=O)CSc2nnnn2-c2ccc(C(=O)O)cc2)c(=O)n(-c2ccccc2)n1C | -0.108%
Nc1nc(COC(=O)CCC(=O)c2ccc(Cl)cc2)nc(Nc2ccccc2)n1 | 0.238%
Cc1cc(NC(=O)CS(=O)(=O)c2cn(C)c3ccccc23)no1 | 1.58%
